Here are results for three compounds from ChEMBL document CHEMBL1149780, “Unsaturated fluoro-ketopyranosyl nucleosides: synthesis and biological evaluation of 3-fluoro-4-keto-beta-d-glucopyranosyl derivatives of N(4)-benzoyl cytosine and N(6)-benzoyl adenine” (Eur J Med Chem, 2008).

The nature of experiment [1]: Ratio of CC50 for Caco-2 cells to IC50 for rotavirus infected human Caco2 cells assessed as inhibition of infectivity following virus attachment.
Experiment [2] has as its system H4. In words: Cytotoxicity against human H4 cells after 72 hrs. It counts as functional. As to conditions: H4, 72 h. The method, boiled down: (§1)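 Caco-2, H4 (normal intestinal), MCF-7 and skin melanoma cells seeded at 6 × 10^6 cells per plate, given 3-fold serial dilutions (top 0.5 mg/mL; DMSO below 0.1%), 37 °C, 72 h.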
Experiment [3] relates to Caco-2. In words: Cytotoxicity against human Caco-2 cells after 72 hrs. It counts as functional. The conditions noted are these: Caco-2, 72 h. The method, boiled down:
as §1

Experiment [4] deals with MCF7. In words: Cytotoxicity against human MCF7 cells after 72 hrs. The experiment is classed as functional. As to conditions: MCF7, 72 h. The method, boiled down:
as §1

The nature of experiment [5]: Cytotoxicity against human melanoma cells after 72 hrs. The experiment is classed as functional. The conditions noted are these: Melanoma cell. In short, it runs like this:
as §1

Experiment [6] has as its system H4. In words: Tumor selectivity index, CC50 for human H4 cells to CC50 for human Caco-2 cells. It counts as functional.
The subject of experiment [7] is H4. In words: Tumor selectivity index, CC50 for human H4 cells to CC50 for human melanoma cells. The experiment is classed as functional.
The test system of experiment [8] is MCF7. In words: Tumor selectivity index, CC50 for human H4 cells to CC50 for human MCF7 cells. It counts as functional.
Experiment [9] relates to Caco-2. Nature of the experiment: Growth inhibition of human Caco-2 cells. The experiment is classed as functional, cell-based. In short, it runs like this:
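Colony-formation assay: Caco-2 seeded at 10 cells/well in DMEM-10% FBS, given 3-fold dilutions (top 0.5 mg/mL), incubated 10 days at 37 °C. Colonies counted; colony number in treated (n = 2) vs control wells (n = 24) as %; IC50 from concentration-effect curve.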

Another experiment has as its system Rotavirus. Nature of the experiment: Antiviral activity against gastrointestinal rotavirus in human Caco-2 cells assessed as inhibition of infectivity following virus attachment. It counts as functional, organism-based. The method, boiled down:
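Caco-2 monolayers washed, exposed to rotavirus RF strain (1.5 TCID50/mL, 100 µL/well) for 1 h at 37 °C, 5% CO2; unbound virus washed off, then 3-fold serial compound dilutions added (top 0.5 mg/mL; DMSO below 0.1%).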

Usually CC50 stands for the concentration at which the toxic effect on the cells reaches its halfway point. As usually defined, the IC50 is the point on the concentration scale where inhibition reaches its midpoint.

Turning to `O=C(Nc1ncnc2ncn([C@H]3C=C(F)C(=O)[C@@H](COC(c4ccccc4)(c4ccccc4)c4ccccc4)O3)c12)c1ccccc1`, the “Ratio CC50/IC50” value in [1] is recorded as 0.04. The CC50 with H4 [2] came to 799 µM; in the experiment with Caco-2 [3] it was 31.9 µM; in the experiment on MCF7 [4] it was 9.5 µM; in [5] it was 9.5 µM. Besides, the values for the Ratio in the experiment on H4 [6], in the experiment on H4 [7] and with MCF7 [8] were 25, 84.1 and 84.1, respectively. Also, the IC50 stood at 1.1 µM in the experiment with Caco-2 [9] and 799 µM in the experiment with Rotavirus.
On to `O=c1[nH]cc(F)c(=O)[nH]1` [FLUOROURACIL], for which the Ratio with H4 [6] stood at 10; with H4 [7] it was 83.4; in the experiment with MCF7 [8], 5.
In the case of `Cc1cn([C@H]2C[C@H](N=[N+]=[N-])[C@@H](CO)O2)c(=O)[nH]c1=O` [ZIDOVUDINE], the “Ratio CC50/IC50” value in [1] is recorded as 2.5. This compound had a half-maximal cytotoxic concentration (CC50) in the experiment on Caco-2 [3] of 56.1 µM.
